Converted amounts (≈) assume the structure as drawn.
Each compound was assayed against T1, Aspartyl/glutamyl-tRNA(Asn/Gln) amidotransferase subunit A (Streptococcus pyogenes serotype M1, UniProt Q99YC0) (assay: In vitro inhibitory concentration against Glutaminase activity of bacterial Glu-tRNA-Gln […] (Glu-AdT)).
Summary of the method: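 S. pyogenes Glu-AdT, glutaminase-only reaction with no ATP or tRNA. Gln at 2×Km. Inhibitor titrated over […]. Enzyme pre-incubated 15 min with inhibitor, then started with Gln. Reaction buffer was 50 mM HEPES, 25 mM MgCl₂, 15 mM KCl, 1% DMSO, pH 7. IC50 determined in duplicate.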

T1 sequence (Q99YC0 whole entry, looked up): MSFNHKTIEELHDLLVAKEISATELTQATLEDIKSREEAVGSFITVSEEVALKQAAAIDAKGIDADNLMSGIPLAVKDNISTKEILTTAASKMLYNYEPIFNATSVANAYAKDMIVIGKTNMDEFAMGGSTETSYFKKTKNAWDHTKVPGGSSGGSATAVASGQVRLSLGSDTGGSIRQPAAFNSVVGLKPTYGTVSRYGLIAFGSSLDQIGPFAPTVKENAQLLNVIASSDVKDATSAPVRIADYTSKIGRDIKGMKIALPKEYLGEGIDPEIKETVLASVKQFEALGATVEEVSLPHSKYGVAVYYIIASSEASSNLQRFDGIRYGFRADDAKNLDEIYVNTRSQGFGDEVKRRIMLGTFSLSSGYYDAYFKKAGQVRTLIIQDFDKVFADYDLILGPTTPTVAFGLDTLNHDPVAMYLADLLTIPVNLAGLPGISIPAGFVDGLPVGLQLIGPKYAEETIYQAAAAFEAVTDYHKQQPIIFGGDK

| Compound | IC50 [µM] |
| --- | --- |
| COC(=O)[C@@H](N)CCCB1O[C@@]2(C)CCC3C[C@@]2(O1)C3(C)C | > 80 |
| CC1(C)C2CC[C@]3(C)OB(CCC[C@H](N)C(=O)O)O[C@]13C2 | > 80 |
| CC1(C)C2CC[C@]3(C)OB(CC[C@H](N)C(=O)NS(=O)(=O)c4ccc(N)cc4)O[C@]13C2 | > 80 |
| COC(=O)[C@H](CCCB1O[C@@]2(C)CCC3C[C@@]2(O1)C3(C)C)NC(=O)OCc1ccccc1 | > 80 |
| CC1(C)C2CC[C@]3(C)OB(CCC[C@H](NC(=O)OCc4ccccc4)C(=O)O)O[C@]13C2 | > 80 |
| CC1(C)C2CC[C@]3(C)OB(CC[C@H](N)C(=O)NS(=O)(=O)c4ccccc4)O[C@]13C2 | 40 |
| CC(=O)N[C@@H](CCB1O[C@@]2(C)CCC3C[C@@]2(O1)C3(C)C)C(=O)O | > 80 |
| CC1(C)C2CC[C@]3(C)OB(CC[C@H](N)C(=O)NS(=O)(=O)C(F)(F)F)O[C@]13C2 | 55 |
| CNC(=O)CNC(=O)[C@@H](N)CCB1O[C@@]2(C)CCC3C[C@@]2(O1)C3(C)C | 40 |

Each compound was assayed against T1, Aspartyl/glutamyl-tRNA(Asn/Gln) amidotransferase subunit A (assay: In vitro inhibitory concentration against transferase activity of bacterial Glu-tRNA-Gln […] (Glu-AdT)).
Summary of the method: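 S. pyogenes Glu-AdT, Gln-dependent transferase reaction. Substrates were Glu-tRNAGln at >10×Km, ATP at 2×Km and Gln at 0.5×Km. Inhibitor titrated over […]. Enzyme pre-incubated 15 min with inhibitor, Glu-tRNAGln and ATP, then started with Gln. Buffer was 50 mM HEPES, 25 mM MgCl₂, 15 mM KCl, 1% DMSO, pH 7. IC50 determined in duplicate.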

| Compound | IC50 [µM] |
| --- | --- |
| COC(=O)[C@@H](N)CCCB1O[C@@]2(C)CCC3C[C@@]2(O1)C3(C)C | > 20 |
| CC1(C)C2CC[C@]3(C)OB(CCC[C@H](N)C(=O)O)O[C@]13C2 | > 20 |
| CC1(C)C2CC[C@]3(C)OB(CC[C@H](N)C(=O)NS(=O)(=O)c4ccc(N)cc4)O[C@]13C2 | 10 |
| COC(=O)[C@H](CCCB1O[C@@]2(C)CCC3C[C@@]2(O1)C3(C)C)NC(=O)OCc1ccccc1 | > 20 |
| CC1(C)C2CC[C@]3(C)OB(CCC(N)CC(=O)O)O[C@]13C2 (stereo not given in full) | 6.5 |
| CC1(C)C2CC[C@]3(C)OB(CCC[C@H](NC(=O)OCc4ccccc4)C(=O)O)O[C@]13C2 | > 20 |
| CN[C@@H](CCB1O[C@@]2(C)CCC3C[C@@]2(O1)C3(C)C)C(=O)O | 1.1 |
| CC1(C)C2CC[C@]3(C)OB(CC[C@H](N)C(=O)NS(=O)(=O)c4ccccc4)O[C@]13C2 | 20 |
| CC(=O)N[C@@H](CCB1O[C@@]2(C)CCC3C[C@@]2(O1)C3(C)C)C(=O)O | > 20 |
| CC1(C)C2CC[C@]3(C)OB(CC[C@H](N)C(=O)NS(=O)(=O)C(F)(F)F)O[C@]13C2 | 4.7 |
| CNC(=O)CNC(=O)[C@@H](N)CCB1O[C@@]2(C)CCC3C[C@@]2(O1)C3(C)C | 20 |

What follows are compounds tested on Enterococcus faecalis (assay: Tested for minimal growth inhibitory concentration against […] ATCC 29212).
Assay type: functional

| Compound | MIC [µg/mL] |
| --- | --- |
| CNC(=O)CNC(=O)[C@@H](N)CCB1O[C@@]2(C)CCC3C[C@@]2(O1)C3(C)C | 16 (≈ 45.6 µM) |

These compounds were tested on Staphylococcus aureus (assay: Tested for minimal growth inhibitory concentration against Staphylococcus aureus ATCC 29213).
Assay type: functional

| Compound | MIC [µg/mL] |
| --- | --- |
| CNC(=O)CNC(=O)[C@@H](N)CCB1O[C@@]2(C)CCC3C[C@@]2(O1)C3(C)C | > 64 |

These compounds were tested on Staphylococcus epidermidis (assay: Tested for minimal growth inhibitory concentration against Staphylococcus epidermidis ATCC 51625).
Assay type: functional

| Compound | MIC [µg/mL] |
| --- | --- |
| CNC(=O)CNC(=O)[C@@H](N)CCB1O[C@@]2(C)CCC3C[C@@]2(O1)C3(C)C | > 64 |

The compounds below were run on Staphylococcus aureus (assay: Tested for minimal growth inhibitory concentration against Staphylococcus aureus ATCC 25923).
Assay type: functional

| Compound | MIC [µg/mL] |
| --- | --- |
| CNC(=O)CNC(=O)[C@@H](N)CCB1O[C@@]2(C)CCC3C[C@@]2(O1)C3(C)C | > 64 |

These compounds were tested on Staphylococcus aureus (assay: Tested for minimal growth inhibitory concentration against Staphylococcus aureus ATCC 4330).
Assay type: functional

| Compound | MIC [µg/mL] |
| --- | --- |
| CNC(=O)CNC(=O)[C@@H](N)CCB1O[C@@]2(C)CCC3C[C@@]2(O1)C3(C)C | > 64 |

What follows are compounds tested on Streptococcus pyogenes (assay: Tested for minimal growth inhibitory concentration against Streptococcus pyogenes ATCC 13709).
Assay type: functional

| Compound | MIC [µg/mL] |
| --- | --- |
| CNC(=O)CNC(=O)[C@@H](N)CCB1O[C@@]2(C)CCC3C[C@@]2(O1)C3(C)C | 8 (≈ 22.8 µM) |

These compounds were tested on Streptococcus pneumoniae (assay: Tested for minimal growth inhibitory concentration against Streptococcus pneumoniae ATCC 49619).
Assay type: functional

| Compound | MIC [µg/mL] |
| --- | --- |
| CNC(=O)CNC(=O)[C@@H](N)CCB1O[C@@]2(C)CCC3C[C@@]2(O1)C3(C)C | 16 (≈ 45.6 µM) |

Each compound was assayed on Helicobacter pylori (assay: Tested for minimal growth inhibitory concentration against Helicobacter pylori ATCC 43629).
Assay type: functional
Summary of the method: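 Broth dilution in Brain–Heart Infusion broth with 0.25% yeast extract and 10% horse serum. Inoculum was 6×10⁵ CFU per well, incubated 72 h at 37 °C under 10% CO₂. Highest concentration tested was 64. NCCLS-recommended control antibiotics tracked strain performance.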

| Compound | MIC [µg/mL] |
| --- | --- |
| CNC(=O)CNC(=O)[C@@H](N)CCB1O[C@@]2(C)CCC3C[C@@]2(O1)C3(C)C | 16 (≈ 45.6 µM) |

These compounds were tested on Staphylococcus epidermidis (assay: Tested for minimal growth inhibitory concentration against Staphylococcus epidermidis ATCC 12228).
Assay type: functional

| Compound | MIC [µg/mL] |
| --- | --- |
| CNC(=O)CNC(=O)[C@@H](N)CCB1O[C@@]2(C)CCC3C[C@@]2(O1)C3(C)C | > 64 |

What follows are compounds tested on Staphylococcus carnosus (assay: Tested for minimal growth inhibitory concentration against Staphylococcus carnosus ATCC 51365).
Assay type: functional

| Compound | MIC [µg/mL] |
| --- | --- |
| CNC(=O)CNC(=O)[C@@H](N)CCB1O[C@@]2(C)CCC3C[C@@]2(O1)C3(C)C | > 64 |

From ChEMBL document CHEMBL1133968, “Glutamyl-gamma-boronate inhibitors of bacterial Glu-tRNA(Gln) amidotransferase” (Bioorg Med Chem Lett, 2001)
